Laboratory results reported in ChEMBL document CHEMBL2429857, “Synthesis and pharmacological evaluation of pyrazolopyrimidopyrimidine derivatives: anti-inflammatory agents with gastroprotective effect in rats” (2013).

Experiments:
Rattus norvegicus [1] = test: Gastroprotective activity in Wistar rat assessed as inhibition of HCl/ethanol-induced gastric ulcer at 100 mg/kg, ip administered 30 mins prior to HCl/ethanol challenge measured after 1 hr relative to vehicle-treated control; assay type: functional; conditions: Stomach, route intraperitoneal
How it was run: (§1)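 Male Wistar rats (150–170 g), fasted 24 h, six per group. Vehicle (Tween 80/ethanol/saline 1/1/18) or treatment given i.p.; 30 min later, oral 150 mM HCl/EtOH (40:60, v/v), 1 ml/100 g. Killed 1 h afterwards. Stomachs opened along the greater curvature and stretched out. Summed lesion length (mm) taken as lesion index; % inhibition against vehicle controls. Mean ± SEM, Student's t test.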

Rattus norvegicus [2] = test: Antiinflammatory activity in Wistar rat assessed as inhibition of carrageenan-induced paw edema at 50 mg/kg, ip administered 30 mins prior to carrageenan challenge measured after 1 hr relative to vehicle-treated control; assay type: functional; conditions: route intraperitoneal
How it was run: (§2)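 Adult male Wistar rats (150–170 g), fasted overnight with water, n = 6 per group. Vehicle (Tween 80/absolute ethanol/0.9 % saline 1:1:18; 2.5 ml/kg) or drug given i.p. 30 min before 0.05 ml of 1 % carrageenan into the left hind paw. Paw volume to the tibiotarsal joint measured by plethysmometer at 0, 1, 3, 5 h. Oedema = VT − V0; % inhibition against vehicle controls. Mean ± SEM, Student's t test.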

Rattus norvegicus [3] = test: Antiinflammatory activity in Wistar rat assessed as inhibition of carrageenan-induced paw edema at 100 mg/kg, ip administered 30 mins prior to carrageenan challenge measured after 1 hr relative to vehicle-treated control; assay type: functional; conditions: route intraperitoneal; how it was run: as §2
Rattus norvegicus [4] = test: Antiinflammatory activity in Wistar rat assessed as inhibition of carrageenan-induced paw edema at 50 mg/kg, ip administered 30 mins prior to carrageenan challenge measured after 5 hrs relative to vehicle-treated control; assay type: functional; conditions: route intraperitoneal; how it was run: as §2
Rattus norvegicus [5] = test: Antiinflammatory activity in ip dosed Wistar rat assessed as inhibition of carrageenan-induced paw edema administered 30 mins prior to carrageenan challenge measured after 1 to 5 hrs relative to vehicle-treated control; assay type: functional, organism-based; how it was run: as §2
Rattus norvegicus [6] = test: Gastroprotective activity in Wistar rat assessed as inhibition of HCl/ethanol-induced gastric ulcer at 50 mg/kg, ip administered 30 mins prior to HCl/ethanol challenge measured after 1 hr relative to vehicle-treated control; assay type: functional; conditions: Stomach, route intraperitoneal; how it was run: as §1
Rattus norvegicus [7] = test: Antiinflammatory activity in Wistar rat assessed as inhibition of carrageenan-induced paw edema at 50 mg/kg, ip administered 30 mins prior to carrageenan challenge measured after 3 hrs relative to vehicle-treated control; assay type: functional; conditions: route intraperitoneal; how it was run: as §2
Rattus norvegicus [8] = test: Antiinflammatory activity in Wistar rat assessed as inhibition of carrageenan-induced paw edema at 100 mg/kg, ip administered 30 mins prior to carrageenan challenge measured after 5 hrs relative to vehicle-treated control; assay type: functional; conditions: route intraperitoneal; how it was run: as §2
Rattus norvegicus [9] = test: Antiinflammatory activity in Wistar rat assessed as inhibition of carrageenan-induced paw edema at 100 mg/kg, ip administered 30 mins prior to carrageenan challenge measured after 3 hrs relative to vehicle-treated control; assay type: functional; conditions: route intraperitoneal; how it was run: as §2

Row | SMILES | inhibition in vivo at 100 mg/kg (Rattus norvegicus [1]) [%] | inhibition in vivo at 50 mg/kg (Rattus norvegicus [2]) [%] | inhibition in vivo at 100 mg/kg (Rattus norvegicus [3]) [%] | inhibition in vivo at 50 mg/kg (Rattus norvegicus [4]) [%] | inhibition (Rattus norvegicus [5]) | inhibition in vivo at 50 mg/kg (Rattus norvegicus [6]) [%] | inhibition in vivo at 50 mg/kg (Rattus norvegicus [7]) [%] | inhibition in vivo at 100 mg/kg (Rattus norvegicus [8]) [%] | inhibition in vivo at 100 mg/kg (Rattus norvegicus [9]) [%]
1 | Cc1nn(-c2ccccc2)c2ncn3c(=N)c(C#N)cnc3c12 | 64.7 | 42.6 | 80.4 | 39.8 | Dose-dependent effect | 48.6 | 40.6 | 58.1 | 56.8
2 | CCOC(=O)c1c(CC)nc2c3c(C)nn(-c4ccccc4)c3ncn2c1=N | 52.2 | 32 | 65.7 | 25.1 | Dose-dependent effect | 40.2 | 28.8 | 40.2 | 42.9
3 | CCOC(=O)c1c(C)nc2c3c(C)nn(-c4ccccc4)c3ncn2c1=N | 91.4 | 62.3 | 94.2 | 59.4 | Dose-dependent effect | 72.5 | 60 | 68.8 | 82.8
4 | Cc1nc2c3c(C)nn(-c4ccccc4)c3ncn2c(=N)c1C#N | – | 59.2 | 92.2 | 58 | Dose-dependent effect | 68.4 | 59 | 62.8 | 71.4
5 | CN/C(=N\CCSCc1nc[nH]c1C)NC#N [CIMETIDINE] | 74 | – | – | – | – | – | – | – | –
